High-throughput results from PubChem.
Calpain2 inh: blocks pig calpain II enzyme activity. purified calpain II, fluorogenic peptide substrate, 30 min. inhibition, % at 16 µM. hit rate 0.37% among 220,000. AID 1236;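 active = inhibition above about 50%, limit read from the data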
NPY Y2 blocker: antagonists of human neuropeptide Y receptor Y2 | NPY-Y2 expressing cells, antagonist mode | inhibition, % at 2.7 µM | hit rate 0.99% among 140,000;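 also: 0% = vehicle with agonist challenge and 100% = reference antagonist with challenge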
Target sequence (P49146 whole entry, looked up): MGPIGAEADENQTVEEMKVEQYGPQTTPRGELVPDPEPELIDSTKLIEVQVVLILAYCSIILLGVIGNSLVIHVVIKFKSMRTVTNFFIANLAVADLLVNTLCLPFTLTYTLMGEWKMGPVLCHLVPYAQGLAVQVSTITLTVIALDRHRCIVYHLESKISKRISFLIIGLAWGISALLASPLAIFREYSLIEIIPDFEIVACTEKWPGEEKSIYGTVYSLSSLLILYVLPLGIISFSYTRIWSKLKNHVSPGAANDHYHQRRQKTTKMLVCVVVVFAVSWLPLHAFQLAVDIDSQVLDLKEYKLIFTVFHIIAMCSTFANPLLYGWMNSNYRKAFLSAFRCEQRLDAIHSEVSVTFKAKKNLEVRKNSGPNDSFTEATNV
NPY-Y1 antag: blocks the human neuropeptide Y Y1 receptor | inhibition, % at 3.6 µM | HEK293-CNG Y1 cells, membrane potential fluorescence; NPY at EC95, then isoproterenol | AID 1040 | hit rate 1% among 200,000;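 active = inhibition above the campaign mean inhibition of all tested compounds plus 3 SD, cut at about 20% in these data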;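 also: 0% = DMSO wells given NPY plus isoproterenol and 100% = isoproterenol alone without NPY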
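Test system – HEK293 Y1/CNG channel cell line · Also added – NPY agonist 25 nM, then isoproterenol 1 µM plus Ro 20-1724 25 µM · Compound dosing – one concentration, 3.6 µM, in 0.4% DMSO · Schedule – compound incubation 1 h at room temperature, readout 45 min post-stimulation · Technique – fluorescence, membrane potential probe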
NPY-Y1 PAM-ag: potentiators or agonists of human neuropeptide Y receptor Y1. NPY-Y1 expressing cells, potentiator/agonist activation. activation, % at 3.6 µM. hit rate 0.37% among 220,000. AID 1304; in the data active = activation above about 33%, passing the limit was not always enough;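 also: cells stimulated with NPY at EC10 then isoproterenol at EC100; 0% = low agonist plus stimulus and 100% = saturating agonist plus stimulus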
TbHK1 inh: blocks Trypanosoma brucei hexokinase 1 activity | hit rate 0.11% among 220,000 | recombinant TbHK1, G6PDH-coupled NADH A340 | inhibition, % at 10 µM;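 active = inhibition of 50% or more in the single-dose primary screen; inactive = inhibition below 50%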
NPY2 pot ag: human NPY-Y2 potentiation or agonism, primary screen | activation, % at 3.6 µM | P49146 | cells expressing NPY-Y2, potentiator/agonist read-out | hit rate 0.45% among 220,000; in the data active = activation above about 27%;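 also: cells stimulated with NPY near EC25 plus isoproterenol at EC100; 0% = vehicle plus submaximal agonist and 100% = vehicle plus saturating agonist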
NPY-Y1 ant conf: human NPY-Y1 antagonism, confirmation; shares compounds with NPY-Y1 antag; HEK293-CNG NPY-Y1, membrane potential fluorescence, cAMP; NPY challenge against isoproterenol-raised cAMP; inhibition, % at 3.6 µM; hit rate 21% among 1,200; AID 1254; in the data active = inhibition above about 20%;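 also: 0% = vehicle with agonist plus stimulus and 100% = stimulus alone without agonist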
NPY2 antag ctr: counter-screen for NPY-Y1 antagonists: human NPY-Y2 antagonism; shares compounds with NPY-Y1 antag; inhibition, % at 3.6 µM; hit rate 28% among 1,200; HEK293 NPY-Y2 CNG membrane potential fluorescence; cells given NPY, then isoproterenol;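 also: 0% = DMSO with agonist challenge and 100% = reference antagonist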
An asterisk follows results filed as active; i = inactive; . = not tested or not shown. Hits are enriched below; roughly 2.3% of the tested compounds scored in any of these assays. Rule as the data show it, unless noted: active = inhibition above about 17%; inactive = the rest.

SMILES | Calpain2 inh | NPY Y2 blocker | NPY-Y1 antag | NPY-Y1 PAM-ag | TbHK1 inh | NPY2 pot ag | NPY-Y1 ant conf | NPY2 antag ctr
Cn1c(=O)c([N+](=O)[O-])c(NCc2ccccc2Cl)c2ccccc21 | 22 | . | . | 10 | -11 | -12 | . | .
CCC1=Nc2cc(C(=O)O)ccc2Sc2ccc(Cl)cc21 | -31 | 4 | 69* | 14 | 12 | -1 | 2 | 1
COC(=O)c1ccc(CSc2nc3c(cnn3-c3ccc(C)cc3)c(=O)[nH]2)o1 | -5 | 10 | 27* | -29 | -9 | -2 | 3 | 10
COc1ccccc1CNC(=O)c1c(N)n(CCCN2CCOCC2)c2nc3ccccc3nc12 | i | 14 | 23* | -12 | -19 | -5 | 9 | 7
O=C(NCC1CCCO1)c1onc(CSc2ccccc2)c1C(=O)O (configuration not stated) | -48 | 2 | 4 | 15 | -3 | -11 | . | .
C=CCOC(=O)c1cn(CC)c2nc(C)ccc2c1=O | -28 | . | -1 | -5 | -7 | 6 | . | .
Cc1noc(NS(=O)(=O)c2ccc(NC(=O)c3ccc(OC(C)C)cc3)cc2)c1C | -10 | . | 54* | 14 | -4 | 13 | -2 | 3
CN(C1CCCCC1)S(=O)(=O)c1ccc(-c2ccccn2)s1 | 26 | . | . | -6 | -7 | 2 | . | .
CC1CCCN(Cc2cccc(Oc3ccccc3)c2)C1 (configuration not stated) | 6 | 13 | 25* | -13 | 11 | -10 | 10 | 10
Cc1nc2c(C(=O)N3CCN(c4ccccn4)CC3)cnn2c(C)c1Cc1cccc(Cl)c1 | -50 | 13 | 31* | -22 | 0 | -21 | 12 | 12
COC(=O)c1ccc(Cn2cnc3c(cnn3-c3ccc(F)cc3)c2=O)o1 | 10 | 8 | 7 | -32 | 4 | -31 | . | .
O=C(CSc1ccc(Cl)cc1)N1CCN(c2ncc(C(F)(F)F)cc2Cl)CC1 | 9 | 10 | 24* | -4 | 12 | -23 | 5 | 13
Nc1nc(CN2CCN(c3ccccc3)CC2)nc(N2CCCc3ccccc32)n1 | 10 | 13 | 22* | -38 | -2 | -17 | 8 | 8
COc1cc(-c2nnc(COc3ccc4ccccc4c3)o2)cc(OC)c1OC | 15 | 9 | 23* | -8 | -1 | 10 | 17 | 14
Cc1ccccc1OCC(O)CN1CCN(C)CC1 (configuration not stated) | 7 | . | 0 | -1 | 0 | -5 | . | .
CCc1cccc(CC)c1NC(=O)Cn1c(-c2ccc(F)cc2)noc1=O | -18 | . | 30* | -7 | -6 | -12 | 17 | 6
Cc1ccc(Cn2ncc3c(N4CCOCC4)ncnc32)cc1 | 23 | 1 | 2 | 8 | 4 | -11 | . | .
CCOC(=O)c1c(NC(C)=O)sc2c(OCC(O)CNC(C)(C)C)c(Br)ccc12 (configuration not stated) | -203 | . | 122* | -198 | 14 | -108 | 98* | 115*
O=C(c1cc(-c2ccccc2)n[nH]1)N1CCc2c([nH]c3ccccc23)C1c1ccccn1 (configuration not stated) | -186 | . | -6 | 20 | -12 | 12 | . | .
CCOc1ccc(/C=N/NC(=O)CNC(=O)c2ccc(S(=O)(=O)N3CCOCC3)cc2)cc1 | -16 | . | -3 | 14 | 1 | 4 | . | .
O=C(NC(NC(=S)Nc1c(Cl)cccc1Cl)C(Cl)(Cl)Cl)OCc1ccccc1 (configuration not stated) | 7 | 4 | 22* | 27 | 34 | 12 | 15 | 3
O=C1C2C3CCC(C3)C2C(=O)N1Cc1ccccc1 (configuration not stated) | 0 | 6 | 2 | -29 | 31 | 11 | . | .
O=C(NCc1ccco1)C1CCN(S(=O)(=O)c2ccc(-n3cnnn3)cc2)CC1 | -4 | 2 | 21* | -6 | -1 | 5 | 0 | 3
CN1c2ccccc2C(C)(C)C12CC(c1cccc(S(=O)(=O)N3CCCC3)c1)=NO2 (configuration not stated) | 0 | 1 | 0 | 0 | -4 | 8 | . | .
CCN(CC)CCNC(=S)NC(=O)c1cn(-c2ccccc2)nc1-c1ccc(OC)cc1 | -14 | . | 26* | -43 | -3 | -43 | 17 | 32*
SMILES | Calpain2 inh | NPY Y2 blocker | NPY-Y1 antag | NPY-Y1 PAM-ag | TbHK1 inh | NPY2 pot ag | NPY-Y1 ant conf | NPY2 antag ctr
COc1cccc(CNC(=O)C(c2ccc(Cl)cc2)C(C)C)c1 (configuration not stated) | -3 | 11 | 21* | -5 | 21 | -8 | 17 | 7
COc1ccc(N(C)S(=O)(=O)c2cccc(C(=O)NC3CCC(C)CC3)c2)cc1 (configuration not stated) | 9 | . | 46* | -3 | -2 | -6 | 27* | 15
CCNc1nc(NCC)nc(SCCOC(=O)Nc2ccc(Cl)cc2Cl)n1 | -6 | 13 | 24* | -40 | 0 | -21 | 10 | 12
CCCn1c(SCC(=O)Nc2ccccc2N2CCCCC2)nc2c1c(=O)n(C)c(=O)n2C | 4 | 11 | 26* | -33 | 1 | -12 | 15 | 13
CCn1cc(C(=O)OCC(=O)OC2CC(C)CCC2C(C)C)c(=O)c2ccc(C)nc21 (configuration not stated) | 30 | 4 | 21* | -22 | -5 | -1 | 11 | 8
Cc1nn(-c2ccccc2)c(Cl)c1C(=O)Nc1nnc(C2CCCC2)s1 | 15 | 2 | -3 | -14 | -8 | -15 | . | .
COc1ccccc1OCC(=O)NCCSCc1cccc(Cl)c1 | 10 | 9 | 6 | -47 | 0 | -6 | . | .
Cc1ccc(-c2c(C(=O)NCc3ccccc3)oc(=O)c3ccccc23)cc1 | 19 | 10 | 6 | 10 | -2 | 3 | . | .
CCCCNCCOc1ccccc1-c1ccccc1 | 0 | 16 | 30* | -30 | 25 | 3 | 15 | 12
CCc1ccc2c(c1)C(c1ccc(N3CCOCC3)cc1)=NNC(c1ccncc1)=N2 | -69 | . | -6 | -8 | -22 | 1 | . | .
COc1cc(NS(=O)(=O)c2ccc(NC(=S)NC(=O)c3ccco3)cc2)ncn1 | -14 | . | -3 | 4 | -4 | -16 | . | .
Cc1ccccc1Nc1c(-c2cccnc2)nc2ccccn12 | 26 | . | . | 42 | -14 | 34 | . | .
COC(=O)c1cc(-c2cccc(OC)c2)on1 | 7 | 13 | 27* | -38 | -1 | -29 | 11 | 15
Cc1cccc(OCCC(=O)Nc2ccc(S(=O)(=O)N3CCCC3)cc2)c1 | -25 | 0 | 0 | 14 | 0 | 1 | . | .
Cc1ccccc1Oc1cc(NC(=O)CCCn2nc(C)c([N+](=O)[O-])c2C)cc([N+](=O)[O-])c1 | 10 | 1 | -6 | 16 | 14 | 22 | . | .
O=C(Cc1ccc(Br)cc1)NC1CCSC1=O (configuration not stated) | 0 | . | 1 | 10 | 3 | 6 | . | .
Cc1cc(=O)oc2cc(OCc3nnc(-c4ccccc4Br)o3)ccc12 | -187 | 13 | 26* | -6 | -3 | -5 | 4 | 8
COc1cc(/C=C2\SC(=O)N(c3ccc(Cl)cc3)C2=O)cc([N+](=O)[O-])c1O | 26 | . | -4 | 21 | -2 | 19 | . | .
